# Test results as given in PubChem BioAssay.
# Active and inactive are the calls of the source.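 Rule for the calls, unless noted: active = visually confirmed hit in the image check and inhibition above 20%; inconclusive = visually confirmed hit but inhibition not above 20%; inactive = no visual hit in the image check.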
# Experiments:
# [1] = inhibitors of TNFa-induced NFkB p65 translocation, primary screen, imaging, HUVEC, MLSMR starter and 10KST1 sets (AID 438;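 active = inhibition above 20% together with a positive visual image hit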;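 note: compound added about 3h40 before a 20 min TNFalpha stimulation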;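 for inhibition: signal is the nuclear over cytoplasmic p65 intensity ratio per well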); settings: HUVEC TNFa-induced p65 nuclear translocation; cell count: measured here: nuclei count (cytotoxicity indicator), at 2.08 µM; inhibition: at 2 µM, stronger effect = higher value, 0% TNFa-plus-vehicle, 100% no-TNFa wells
# [2] = inhibitors of mutant huntingtin aggregation, primary screen, imaging, exon1htt(103Q)mCFP cells, high-content imaging (AID 483;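 active = visual image review flags a hit and inhibition of aggregation exceeds 20%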;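 note: compound exposure lasted 3 days before fixation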;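 for nuclei count: percent of the per-plate median nuclei count of sample wells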); settings: exon1htt(103Q)mCFP cell line, aggregate imaging, at 2 µM; inhibition of aggregation: stronger effect = higher value; nuclei count: measured here: cell count, toxicity
# [3] = inhibitors of E-selectin induction by TNFa, primary screen, imaging, HUVEC, immunofluorescence, MLSMR starter and 10KST1 sets (AID 487); settings: HUVEC TNFalpha-induced E-selectin immunofluorescence imaging, at 2 µM; inhibition: stronger effect = higher value; nuclei count: measured here: cell number, toxicity;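 for inhibition: signal is fraction of cell area covered by stained E-selectin grains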;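 for nuclei count: 100% = median nuclei count of all wells on the same plate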
# [4] = biological target: Voltage-gated potassium channel subunit beta-2 (Rattus norvegicus) (UniProt P62483); assay: KvBeta enzyme negative modulators, primary screen, biochemical, NADPH fluorescence (AID 622;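 active = fluorescence slope higher than the sample average by over 3 SD, cut at about -0.22 in these data, passing the limit was not always enough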;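 note: slope of raw intensity against log time taken from 70 to 1610 s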); settings: recombinant KvBeta, 4-cyanobenzaldehyde reduction, at 10 µM, stronger effect = higher value
# Chain of Voltage-gated potassium channel subunit beta-2 (Rattus norvegicus) (P62483 whole entry, looked up): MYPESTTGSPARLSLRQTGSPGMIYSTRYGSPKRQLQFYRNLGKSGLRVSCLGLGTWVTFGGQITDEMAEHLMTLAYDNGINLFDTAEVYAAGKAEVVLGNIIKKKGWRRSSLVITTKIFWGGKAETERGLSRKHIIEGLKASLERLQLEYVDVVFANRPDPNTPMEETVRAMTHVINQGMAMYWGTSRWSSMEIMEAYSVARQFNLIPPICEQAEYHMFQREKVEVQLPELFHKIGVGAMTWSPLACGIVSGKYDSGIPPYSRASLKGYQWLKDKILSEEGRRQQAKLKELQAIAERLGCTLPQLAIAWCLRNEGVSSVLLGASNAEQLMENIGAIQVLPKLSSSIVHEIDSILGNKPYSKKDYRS
# [5] = biological target: Voltage-gated potassium channel subunit beta-2 (Rattus norvegicus) (UniProt P62483); assay: KvBeta positive modulators, primary screen, biochemical, NADPH fluorescence (AID 623;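 active = NADPH fluorescence slope more negative than the mean of all samples by about 3 SD, 99.7% confidence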;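 note: fluorescence intensity change per second fitted from 20 to 320 s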); settings: Recombinant KvBeta, NADPH fluorescence decrease slope, 10 min; at 10 µM; stronger effect = lower value
# [6] = biological target: Muscarinic acetylcholine receptor M4 (Homo sapiens) (UniProt P08173); assay: compounds altering M4/GIRK thallium flux, either direction, primary screen, M4 allosteric agonist project, cell-based, HEK293 M4/GIRK, BTC-AM (AID 625;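 active = fluorescence slope after compound addition differing from the mean of all tested samples at 99.7% confidence, mostly higher but some lower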;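 note: thallium influx through GIRK channels coupled to M4 in HEK293 cells with BTC-AM dye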); settings: at 10 µM, actives lie on both sides
# Chain of Muscarinic acetylcholine receptor M4 (Homo sapiens) (P08173 whole entry, looked up): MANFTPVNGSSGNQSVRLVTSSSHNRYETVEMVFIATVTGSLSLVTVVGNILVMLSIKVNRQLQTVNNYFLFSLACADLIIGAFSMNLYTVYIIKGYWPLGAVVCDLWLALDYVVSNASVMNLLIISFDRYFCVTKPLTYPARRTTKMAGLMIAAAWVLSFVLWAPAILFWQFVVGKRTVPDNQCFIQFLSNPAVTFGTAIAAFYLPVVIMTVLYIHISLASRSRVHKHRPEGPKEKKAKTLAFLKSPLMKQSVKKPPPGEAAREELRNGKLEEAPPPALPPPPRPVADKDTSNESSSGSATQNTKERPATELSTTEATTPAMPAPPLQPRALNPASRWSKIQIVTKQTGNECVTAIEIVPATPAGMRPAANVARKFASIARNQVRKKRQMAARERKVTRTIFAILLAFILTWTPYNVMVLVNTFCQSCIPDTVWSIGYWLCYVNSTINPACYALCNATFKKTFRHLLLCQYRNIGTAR
# Outline: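 Assay system: HEK293 cells with M4 receptor and GIRK channels / Controls: carbachol and DMSO controls / Schedule: 1 h dye loading, 2 min kinetic read / Technique: kinetic fluorescence with BTC-AM dye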
# [7] = inhibitors of Sendai virus-induced IRF3 signaling, primary screen, TLR/RLR signaling modifier project, cell-based, Sendai virus stimulus, luciferase, 10K MLSCN set (AID 602276;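 active = inhibition at or above 50% at 10 µM; inactive = inhibition below 50%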;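 note: firefly luciferase from ISG56 promoter only with Renilla not read in this screen; 0% = Sendai virus plus DMSO and 100% = medium plus DMSO without virus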); settings: HEK293 RL24 IRF3 luciferase reporter, at 10 µM, stronger effect = higher value
# [8] = inhibitors of poly I:C-induced TLR3 signaling, primary screen, cell-based, poly I:C stimulus, luciferase, 10K MLSCN set (AID 602277;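 active = inhibition of the reporter signal at or above 50%; inactive = inhibition below 50%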); settings: HEK293-TLR3 RL24 IRF3 luciferase reporter, at 10 µM, stronger effect = higher value
SMILES,cell count [1],inhibition [1],inhibition of aggregation [2],nuclei count [2] [%],inhibition [3],nuclei count [3] [%],fluorescence slope [4],NADPH fluorescence slope [5],fluorescence slope [6],inhibition [7],inhibition [8]
COc1cccc(-c2nc(-c3ccc(NC(=O)Cc4ccccc4OC)cc3)no2)c1,429,-1.8% (inactive),-12.3% (inactive),95.4,-68.2% (inactive),116,-0.561 (inactive),-1.4e-06 (inactive),0.0119 (active),13% (inactive),-45.2% (inactive)
CSc1cccc(NC(=O)C2CCCN2S(=O)(=O)c2ccc3c(c2)CCC(=O)N3)c1 (centres undefined),571,-6.9% (inactive),-43.4% (inactive),99.9,-72.3% (inactive),108,-0.456 (inactive),4.1e-06 (inactive),0.00486 (inactive),4.83% (inactive),8.19% (inactive)
N#CC1=C(N)SC(N)=C(C#N)C1CCc1ccccc1,300,-3.2% (inactive),-16.8% (inactive),83,-171% (inactive),104,-0.543 (inactive),-2e-06 (inactive),0.00612 (inactive),18% (inactive),26.3% (inactive)
CN1CC=C2C(C#N)=C(N)C(C#N)(C#N)C(c3cccc(Cl)c3Cl)C2C1 (centres undefined),566,-8.5% (inactive),-7.2% (inactive),110,-13.9% (inactive),99.2,-0.399 (inactive),-0.000109 (inactive),0.00362 (inactive),8.89% (inactive),9.8% (inactive)
c1ccc(CNc2ccc3c(c2)ncn3C2CCCCC2)nc1,171,-4.9% (inactive),20% (inactive),78.3,-12.5% (inactive),97,-0.58 (inactive),4.2e-05 (inactive),0.00406 (inactive),-10.6% (inactive),-24.3% (inactive)
CCCn1c(SCC(=O)N2CCCc3ccccc32)nnc1-c1ccccn1,471,-0.8% (inactive),-0.4% (inactive),100,-20.1% (inactive),113,-0.59 (inactive),-6.6e-06 (inactive),0.00584 (inactive),20.3% (inactive),20% (inactive)
CC(=O)Oc1ccc(CCC(C)OC(C)=O)cc1 (centres undefined),634,-2.9% (inactive),-2.2% (inactive),100,-0.1% (inactive),84,-0.518 (inactive),-5.9e-05 (inactive),0.00491 (inactive),14.9% (inactive),12.9% (inactive)
N#Cc1c(NC(=O)CSc2nnnn2C2CCCC2)sc2c1CCCC2,527,-1.8% (inactive),-3.6% (inactive),114,36.6% (inactive),109,-0.392 (inactive),2.8e-05 (inactive),0.00642 (inactive),11% (inactive),26.3% (inactive)
CCOc1cc(N2CCOCC2)c(OCC)cc1NC(=O)CSc1cccc[n+]1[O-],506,10.6% (inactive),2.4% (inactive),109,-56.8% (inactive),115,-0.506 (inactive),-0.000267 (inactive),0.00543 (inactive),15.1% (inactive),18.2% (inactive)
O=C(CCC(=O)OCCCC(F)(F)C(F)(F)F)NC1CCCCC1,424,4% (inactive),5.5% (inactive),108,-37.5% (inactive),122,-0.53 (inactive),-4e-05 (inactive),0.00556 (inactive),13.9% (inactive),16.1% (inactive)
CCOC(=O)c1ccc(NC2OC(=O)c3ccccc32)cc1 (centres undefined),605,-54.1% (inactive),6.4% (inactive),106,-85.2% (inactive),118,-0.216 (inactive),-2.5e-05 (inactive),0.00703 (inactive),11.8% (inactive),-21.4% (inactive)
CCOC(=O)CNc1ccc2c(c1)OCO2,368,-7.7% (inactive),8.3% (inactive),99.8,-105% (inactive),118,-0.488 (inactive),-0.000182 (inactive),0.00399 (inactive),8.79% (inactive),12.5% (inactive)
Cc1ccc(C(=O)OCC(=O)c2ccc(Cl)s2)s1,654,-24.7% (inactive),10.6% (inactive),86,-13.1% (inactive),121,-0.454 (inactive),0.000104 (inactive),0.00572 (inactive),-26% (inactive),-58% (inactive)
Cc1nc(/N=C\N(C)C)sc1C(=O)Nc1ccccc1,602,1.5% (inactive),-11.8% (inactive),113,-27.8% (inactive),97.5,-0.306 (inactive),-2e-05 (inactive),0.00595 (inactive),-2.68% (inactive),-18.9% (inactive)
CC(=O)Nc1ccc(S(=O)(=O)N(CC(=O)O)Cc2ccccc2)cc1,487,6% (inactive),4.7% (inactive),107,-167% (inactive),130,-0.575 (inactive),-4.6e-05 (inactive),0.00557 (inactive),8.06% (inactive),14.2% (inactive)
COc1ccc(C2CC(c3ccc(Cl)cc3)Nc3nc(NC(=O)c4ccco4)nn32)cc1 (centres undefined),574,-11.9% (inactive),-6.2% (inactive),98.1,27.9% (inactive),91.8,-0.427 (inactive),-6.7e-05 (inactive),0.00611 (inactive),14.1% (inactive),24.6% (inactive)
O=C(CSc1ncccn1)c1ccccc1Br,483,2.9% (inactive),0.9% (inactive),114,1.5% (inactive),103,-0.582 (inactive),-0.000119 (inactive),0.00475 (inactive),-24.3% (inactive),-65.9% (inactive)
CCN(C#N)c1nc(NC(C)C)nc(NC(C)C)n1,354,3.3% (inactive),14.7% (inactive),100,-0.6% (inactive),82.6,-0.316 (inactive),-5.2e-05 (inactive),0.00491 (inactive),0.243% (inactive),9.55% (inactive)
CCOC(=O)N1CCN(C(=O)c2ccc3c(=O)n(CCc4ccccc4)c(=O)[nH]c3c2)CC1,784,-7.8% (inactive),5.4% (inactive),111,-60% (inactive),115,-0.307 (inactive),4.7e-06 (inactive),0.00774 (inactive),-16.4% (inactive),-40% (inactive)
